In ChEMBL document CHEMBL1148769, “3,17-disubstituted 2-alkylestra-1,3,5(10)-trien-3-ol derivatives: synthesis, in vitro and in vivo anticancer activity” (J Med Chem, 2007):
pIC50: −log10 of the molar value. Active and inactive are the calls of the source. The rule behind the calls is not given here.

Assays:
DU-145 [1] = assay: Antiproliferative activity against human DU145 cells after 96 hrs by WST1 assay; format: functional; conditions: DU-145, 96 h
How it was run: (§1)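 Cells kept in RPMI-1640 with 10% FBS, penicillin and streptomycin at 37 °C in 5% CO2. Seeded at 5000 cells/well, exposed to 10^-9-10^-4 M compound or vehicle for 96 h. Live cells counted by WST-1 and viability expressed as % of mean control, from which GI50 was calculated. Triplicate experiments.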

MDA-MB-231 [2] = assay: Antiproliferative activity against human MDA-MB-231 cells after 96 hrs by WST1 assay; format: functional; conditions: MDA-MB-231, 96 h; how it was run: as §1
MDA-MB-231 [3] = assay: Antitumor activity against human MDA-MB-231 cells xenografted athymic mouse at 60 mg/kg/day, po after 28 days; format: functional, organism-based
How it was run: (§2)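 Female NCr-nude mice, 6-8 weeks old, bearing MDA-MB-231 xenografts, dosed orally in THF/PG vehicle from day 10. Schedules: 60 mg/kg daily for 28 d (to day 38), 90 mg/kg Mon/Wed/Fri × 4 (to day 36), or 200 mg/kg weekly × 4 (to day 32). Tumor volume was (w² × l)/2; one-way ANOVA against control.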

MDA-MB-231 [4] = assay: Antitumor activity against human MDA-MB-231 cells xenografted athymic mouse at 90 mg/kg, po thrice a week for 4 weeks; format: functional, organism-based; design: dose 90 mg/kg; how it was run: as §2
MDA-MB-231 [5] = assay: Antitumor activity against human MDA-MB-231 cells xenografted athymic mouse at 200 mg/kg, po, once a week for 4 weeks; format: functional, organism-based; design: dose 200 mg/kg; how it was run: as §2
DU-145 [6] = assay: Antitumor activity against human DU145 cells xenografted athymic mouse at 10 mg/kg/day, po after 25 days; format: functional
How it was run: (§3)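 Male NCr-nude mice, 6-8 weeks old, implanted s.c. in the flank with 5 × 10⁶ DU145 cells; treatment began once tumors reached about 50-100 mm³. Dosed orally at 10, 20 or 40 mg/kg once daily for 28 d. Tumor volume was (w² × l)/2 and inhibition read after 25 days of treatment (day 35).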

DU-145 [7] = assay: Antitumor activity against human DU145 cells xenografted athymic mouse at 20 mg/kg/day, po after 25 days; format: functional; how it was run: as §3
DU-145 [8] = assay: Antitumor activity against human DU145 cells xenografted athymic mouse at 40 mg/kg/day, po after 25 days; format: functional; how it was run: as §3
MCF7 = assay: Antiproliferative activity against human MCF7 cells by WST1 assay; format: functional
Steryl-sulfatase = target: T1, Steryl-sulfatase (Homo sapiens, UniProt P08842); assay: Inhibition of steroid sulfatase in placental microsomes; design: species or system Placenta
T1 sequence (P08842 whole entry): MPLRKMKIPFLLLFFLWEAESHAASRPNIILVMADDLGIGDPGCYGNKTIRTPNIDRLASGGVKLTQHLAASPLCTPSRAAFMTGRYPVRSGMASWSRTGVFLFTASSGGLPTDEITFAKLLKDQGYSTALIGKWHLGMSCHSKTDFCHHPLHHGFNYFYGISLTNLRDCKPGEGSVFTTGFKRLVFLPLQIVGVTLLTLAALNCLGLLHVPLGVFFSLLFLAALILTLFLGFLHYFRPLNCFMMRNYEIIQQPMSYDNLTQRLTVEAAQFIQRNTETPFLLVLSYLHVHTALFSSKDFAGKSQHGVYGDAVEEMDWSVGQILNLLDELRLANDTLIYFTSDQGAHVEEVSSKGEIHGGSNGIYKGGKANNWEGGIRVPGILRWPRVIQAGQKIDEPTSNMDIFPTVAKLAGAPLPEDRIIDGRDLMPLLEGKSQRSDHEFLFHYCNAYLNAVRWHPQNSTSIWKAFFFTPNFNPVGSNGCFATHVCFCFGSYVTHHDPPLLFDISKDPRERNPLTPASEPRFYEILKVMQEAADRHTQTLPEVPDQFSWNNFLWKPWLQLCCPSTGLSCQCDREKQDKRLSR
How it was run: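 Radiometric assay of STS activity in placental microsomes: conversion of tritiated estradiol-3-sulfate to estradiol is measured.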

GI50 (DU-145 [1]) [µM]	GI50 (MDA-MB-231 [2]) [µM]	Structure (SMILES)	also measured
15	16.6	CCCc1cc2c(cc1O)CC[C@@H]1[C@@H]2CC[C@]2(C)[C@@H](O)CC[C@@H]12	
24		CC(C)(C)c1cc2c(cc1O)CC[C@@H]1[C@@H]2CC[C@]2(C)[C@@H](O)CC[C@@H]12	
0.21	0.21	CCc1cc2c(cc1OS(N)(=O)=O)CC[C@@H]1[C@@H]2CC[C@]2(C)[C@@H](OS(N)(=O)=O)CC[C@@H]12	Activity (MDA-MB-231 [3]): Active; Activity (MDA-MB-231 [4]): Active; Activity (MDA-MB-231 [5]): Active; Activity (DU-145 [6]): 24%; Activity (DU-145 [7]): 27%; Activity (DU-145 [8]): 65%
18.4	21.6	CCCCc1cc2c(cc1OS(N)(=O)=O)CC[C@@H]1[C@@H]2CC[C@]2(C)[C@@H](OC(C)=O)CC[C@@H]12	
13	17	CC(C)(C)c1cc2c(cc1OS(N)(=O)=O)CC[C@@H]1[C@@H]2CC[C@]2(C)[C@@H](OC(N)=O)CC[C@@H]12	
1.9	4.7	Cc1cc2c(cc1OS(N)(=O)=O)CC[C@@H]1[C@@H]2CC[C@]2(C)[C@@H](OC(N)=O)CC[C@@H]12	
9	10.7	CCCCc1cc2c(cc1OS(N)(=O)=O)CC[C@@H]1[C@@H]2CC[C@]2(C)[C@@H](OS(N)(=O)=O)CC[C@@H]12	
21	14.5	CCCc1cc2c(cc1OS(N)(=O)=O)CC[C@@H]1[C@@H]2CC[C@]2(C)[C@@H](OC(N)=O)CC[C@@H]12	
11.5	18.3	C[C@]12CC[C@@H]3c4ccc(OS(N)(=O)=O)cc4CC[C@H]3[C@@H]1CC[C@@H]2OS(N)(=O)=O	
2.4	3.4	CC(C)c1cc2c(cc1OS(N)(=O)=O)CC[C@@H]1[C@@H]2CC[C@]2(C)[C@@H](OC(N)=O)CC[C@@H]12	
10.3	8	CCc1cc2c(cc1O)CC[C@@H]1[C@@H]2CC[C@]2(C)[C@@H](O)CC[C@@H]12	
15	> 100	CCCCc1cc2c(cc1OS(N)(=O)=O)CC[C@@H]1[C@@H]2CC[C@]2(C)[C@@H](OC(N)=O)CC[C@@H]12	
0.22	0.39	CCc1cc2c(cc1OS(N)(=O)=O)CC[C@@H]1[C@@H]2CC[C@]2(C)[C@@H](OC(N)=O)CC[C@@H]12	GI50 (MCF7): 0.64 µM
1.6		CCc1cc2c(cc1OS(N)(=O)=O)CC[C@@H]1[C@@H]2CC[C@]2(C)[C@@H](OC(C)=O)CC[C@@H]12	
1.8		CC(C)c1cc2c(cc1OS(N)(=O)=O)CC[C@@H]1[C@@H]2CC[C@]2(C)[C@@H](OS(N)(=O)=O)CC[C@@H]12	
51		Cc1cc2c(cc1O)CC[C@@H]1[C@@H]2CC[C@]2(C)[C@@H](O)CC[C@@H]12	
> 10		CC(C)(C)c1cc2c(cc1OS(N)(=O)=O)CC[C@@H]1[C@@H]2CC[C@]2(C)[C@@H](OS(N)(=O)=O)CC[C@@H]12	
61.3	20.4	CCCc1cc2c(cc1OS(N)(=O)=O)CC[C@@H]1[C@@H]2CC[C@]2(C)[C@@H](OC(C)=O)CC[C@@H]12	
0.38	0.25	Cc1cc2c(cc1OS(N)(=O)=O)CC[C@@H]1[C@@H]2CC[C@]2(C)[C@@H](OS(N)(=O)=O)CC[C@@H]12	
23		CC(C)c1cc2c(cc1O)CC[C@@H]1[C@@H]2CC[C@]2(C)[C@@H](O)CC[C@@H]12	
3.4	6.4	CCCc1cc2c(cc1OS(N)(=O)=O)CC[C@@H]1[C@@H]2CC[C@]2(C)[C@@H](OS(N)(=O)=O)CC[C@@H]12	

Structure (SMILES)	GI50 (DU-145 [1]) [µM]	GI50 (MDA-MB-231 [2]) [µM]	also measured
COc1cc2c(cc1O)CC[C@@H]1[C@@H]2CC[C@]2(C)[C@@H](O)CC[C@@H]12 [2-METHOXYESTRADIOL]		0.94	
COc1cc2c(cc1OS(N)(=O)=O)CC[C@@H]1[C@@H]2CC[C@]2(C)[C@@H](OS(N)(=O)=O)CC[C@@H]12	0.34	0.28	
CCCCc1cc2c(cc1O)CC[C@@H]1[C@@H]2CC[C@]2(C)[C@@H](O)CC[C@@H]12	> 100	> 100	
COc1cc2c(cc1OS(N)(=O)=O)CC[C@@H]1[C@@H]2CC[C@]2(C)[C@@H](OC(N)=O)CC[C@@H]12	1.34	1.15	GI50 (MCF7): 3.5 µM; pIC50 (Steryl-sulfatase): 6.28
C[C@]12CC[C@@H]3c4ccc(OS(N)(=O)=O)cc4CC[C@H]3[C@@H]1CC[C@@H]2OC(N)=O	> 100	> 100	GI50 (MCF7): 45 µM; pIC50 (Steryl-sulfatase): 7.40
